{"source": "paper PMC4215946", "about": "(Bioorganic & medicinal chemistry, 2013)", "key": {"CEM cells [1]": {"test_system": "CEM cells", "test": "Mitochondrial membrane potential", "format": "cell-based, human", "procedure,_shortened": "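CEM cells grown in RPMI with 10% heat-inactivated FBS at 37 °C, 5% CO2, then given 1 µM final test compound for 6 and 8 h. Stained with JC-1 (MitoProbe) per kit protocol: red aggregates mean polarized mitochondria, green monomers mean depolarized. Green cells scored by flow cytometry, about 10,000 events per sample. Controls were 50 µM CCCP, 1% v/v DMSO and untreated cells. Triplicates, mean ± standard deviation; two-tailed paired t-test.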"}, "CEM cells [2]": {"test_system": "CEM cells", "test": "Annexin V/PI apoptosis/necrosis assay", "format": "cell-based, human", "conditions": "72 h", "procedure,_shortened": "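CEM cells in RPMI/10% heat-inactivated FBS, 50,000 per well, rested 1 h, then dosed from DMSO dilutions; 72 h, 37 °C, 5% CO2. Collected on ice, annexin V-FITC/PI in binding buffer 15 min on ice, dark; ~10,000 events by flow. Apoptotic = early+late annexin-positive; PI-only = necrotic. Controls: untreated, 1% DMSO, 1 mM H2O2. Four wells; three independent experiments.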"}, "caspase-3": {"test_system": "caspase-3", "test": "Live-cell detection of intracellular caspase-3 activation", "format": "cell-based, human", "conditions": "CEM cells, 1 µM, 8 h", "procedure,_shortened": "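CEM cells in RPMI with 10% heat-inactivated FBS and penicillin/streptomycin, 37 °C, 5% CO2, seeded at 50,000 per well. Exposed to 1 µM test compound (DMSO dilutions) for 8 h, then labelled with fluorogenic NucView 488 caspase-3/7 live-cell substrate. Green-positive cells counted by flow cytometry, about 10,000 events per sample. Controls were 50 µM CCCP, 1% v/v DMSO and untreated cells. Mean ± standard deviation; two-tailed paired t-test.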"}, "[3]": {"test": "Solubility observation in cell culture medium", "format": "physicochemical", "conditions": "cell culture medium (aqueous environment)"}}}
{"smiles": "N#CC(C#N)=NNc1cccc(Cl)c1", "note": "[CCCP, carbonyl cyanide 3-chlorophenylhydrazone, reference compound]", "values": [{"measurement": "mitochondrial depolarization (JC-1 green signal)", "setting": "CEM cells [1]; 50 µM, positive control", "value": "strongly induced mitochondrial depolarization"}]}
{"smiles": "CCCCCCCCCCCC(=O)c1cc(O)c2ccccc2c1O", "note": "[Compound 3, 2-Dodecanoyl-1,4-naphthohydroquinone]", "values": [{"measurement": "mitochondrial depolarization (JC-1 green signal)", "setting": "CEM cells [1]; 1 µM, 6 and 8 h", "value": "induced a significant increase in mitochondrial depolarization from 6 to 8 h"}, {"measurement": "apoptosis (annexin V-FITC positive cells, early + late)", "setting": "CEM cells [2]; 10 µM", "value": 95.35, "unit": "%"}, {"measurement": "mode of cell death (apoptosis vs necrosis)", "setting": "CEM cells [2]; 10 µM", "value": "preferentially induce cell death via apoptosis"}, {"measurement": "caspase-3 activation", "setting": "caspase-3", "value": "has a tendency to induce cytotoxicity via caspase-3 activation"}]}
{"smiles": "CCC(=O)c1cc(O)c2ccccc2c1O", "note": "[Compound 4, 2-Propanoyl-1,4-naphthohydroquinone]", "values": [{"measurement": "solubility in cell culture medium", "setting": "[3]", "value": "generated insoluble crystals when added to the cell culture medium"}]}
{"smiles": "C/C=C/C(=O)c1cc(O)c2ccccc2c1O", "note": "[Compound 7, 2-Crotonyl-1,4-naphthohydroquinone]", "values": [{"measurement": "apoptosis (annexin V-FITC positive cells, early + late)", "setting": "CEM cells [2]; 50 µM", "value": 1.7, "unit": "%"}, {"measurement": "mode of cell death (apoptosis vs necrosis)", "setting": "CEM cells [2]; 50 µM", "value": "elicited a substantial amount of necrosis instead of apoptosis"}]}
